# Test results reported in article PMC12642897 (Journal of Enzyme Inhibition and Medicinal Chemistry, 2025).
# Columns and labels:
# [1] = target: α-glucosidase (Saccharomyces cerevisiae, UniProt P53341); assay: α-Glucosidase enzyme kinetic analysis; format: biochemical; settings: Lineweaver–Burk plot
# In short: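 Yeast (S. cerevisiae) α-glucosidase in phosphate buffer, pH 6.8. p-NPG at 0.625, 1.25 and 2.5 mM was crossed with four concentrations of each test compound (sets of 7–40, 20–80 or 2–12 µM). Incubated 10 min at 37 °C, stopped with 0.2 M Na₂CO₃, read at 405 nm. Lineweaver–Burk plots assign inhibition mode.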
# [2] = target: T1, PTP1B (Homo sapiens, UniProt P18031); assay: PTP1B enzyme kinetic analysis; format: biochemical; settings: for Ki: PTP1B Ki value, secondary plot
# T1 sequence (P18031 1-435): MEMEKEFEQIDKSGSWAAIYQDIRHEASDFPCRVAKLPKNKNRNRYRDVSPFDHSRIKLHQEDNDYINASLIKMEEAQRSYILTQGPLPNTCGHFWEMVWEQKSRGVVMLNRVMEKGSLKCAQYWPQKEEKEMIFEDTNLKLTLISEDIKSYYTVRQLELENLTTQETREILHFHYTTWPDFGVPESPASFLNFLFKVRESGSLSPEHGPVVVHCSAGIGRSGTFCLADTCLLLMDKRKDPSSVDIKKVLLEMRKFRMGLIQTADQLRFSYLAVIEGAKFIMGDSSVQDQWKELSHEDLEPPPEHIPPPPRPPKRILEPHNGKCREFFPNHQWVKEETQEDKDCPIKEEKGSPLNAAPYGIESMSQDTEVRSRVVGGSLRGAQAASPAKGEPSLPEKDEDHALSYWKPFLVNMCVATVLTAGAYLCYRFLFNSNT
# In short: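 Human recombinant PTP1B in 50 mM citrate buffer (pH 6.0) with 0.1 M NaCl, 1 mM EDTA and 1 mM DTT. Test compound at 2, 4, 10 and 12 µM was crossed with p-NPP at 0.5, 1 and 2 mM. Enzyme plus inhibitor preincubated 10 min at 37 °C, then substrate added for 20 min at 37 °C. NaOH stop, A405. Lineweaver–Burk for mode; secondary plots for Kic/Kiu.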
# [3] = target: T1, PTP1B; assay: PTP1B inhibition assay; format: biochemical; settings: PTP1B IC50, isolated compounds and positive control; tested 1 to 100 µM
# [4] = target: α-glucosidase enzyme from Saccharomyces cerevisiae (Saccharomyces cerevisiae, UniProt P53341); assay: α-Glucosidase inhibition assay; format: biochemical
# Chain of α-glucosidase enzyme from Saccharomyces cerevisiae (P53341 whole entry): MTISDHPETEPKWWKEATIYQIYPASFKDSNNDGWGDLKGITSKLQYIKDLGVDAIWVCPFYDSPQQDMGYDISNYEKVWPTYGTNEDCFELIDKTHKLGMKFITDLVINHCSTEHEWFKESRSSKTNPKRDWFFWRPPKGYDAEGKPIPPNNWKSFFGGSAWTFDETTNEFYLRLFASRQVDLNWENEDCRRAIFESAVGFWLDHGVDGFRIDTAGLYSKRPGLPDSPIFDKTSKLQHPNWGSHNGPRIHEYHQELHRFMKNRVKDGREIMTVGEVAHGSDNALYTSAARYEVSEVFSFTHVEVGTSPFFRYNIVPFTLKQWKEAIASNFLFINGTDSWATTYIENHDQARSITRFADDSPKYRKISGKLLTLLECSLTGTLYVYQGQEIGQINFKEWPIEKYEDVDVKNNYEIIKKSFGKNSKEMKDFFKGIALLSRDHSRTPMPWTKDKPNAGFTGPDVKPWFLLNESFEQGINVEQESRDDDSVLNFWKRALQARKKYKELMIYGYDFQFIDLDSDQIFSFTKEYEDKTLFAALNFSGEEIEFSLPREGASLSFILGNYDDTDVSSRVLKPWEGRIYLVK
# [5] = target: rat maltase; settings: read-out: IC50 against rat maltase; ref 44 (Barber's review); cited from earlier work
# [6] = target: rat sucrase; settings: read-out: IC50 against rat sucrase; ref 44 (Barber's review); cited from earlier work
# Chain of α-glucosidase (P53341 whole entry): as above
α-glucosidase Inhibition type [1],PTP1B Inhibition type ([2]; Lineweaver–Burk plot),Ki ([2]; Kic) [µM],Ki ([2]; Kiu) [µM],IC50 [3] [µM],IC50 [4] [µM],α-glucosidase potency relative to acarbose ([4]; ratio of IC50 values),Structure (SMILES),IC50 [5] [µM],IC50 [6] [µM]
Uncompetitive,mixed-type,12.2,5.5,8 ± 1.1,3.4 ± 0.2,over 70 times,"O=c1oc(-c2ccc(O)c(O)c2)cc2cccc(O)c12 [Compound 12, Thunberginol A]",,
,,,,,,,O=c1c(O)c(-c2ccc(O)c(O)c2)oc2cc(O)cc(O)c12 [quercetin],281,> 400
